Columns and labels:
[1] = target: T1, GABA-A receptor; alpha-5/beta-3/gamma-2 (Homo sapiens, UniProt P18507+P28472+P31644); test: Displacement of [3H]Ro-151788 from recombinant human GABA-Aalpha5 receptor plus beta3gamma2; type: protein-complex assay
T1 sequence (P18507 whole entry): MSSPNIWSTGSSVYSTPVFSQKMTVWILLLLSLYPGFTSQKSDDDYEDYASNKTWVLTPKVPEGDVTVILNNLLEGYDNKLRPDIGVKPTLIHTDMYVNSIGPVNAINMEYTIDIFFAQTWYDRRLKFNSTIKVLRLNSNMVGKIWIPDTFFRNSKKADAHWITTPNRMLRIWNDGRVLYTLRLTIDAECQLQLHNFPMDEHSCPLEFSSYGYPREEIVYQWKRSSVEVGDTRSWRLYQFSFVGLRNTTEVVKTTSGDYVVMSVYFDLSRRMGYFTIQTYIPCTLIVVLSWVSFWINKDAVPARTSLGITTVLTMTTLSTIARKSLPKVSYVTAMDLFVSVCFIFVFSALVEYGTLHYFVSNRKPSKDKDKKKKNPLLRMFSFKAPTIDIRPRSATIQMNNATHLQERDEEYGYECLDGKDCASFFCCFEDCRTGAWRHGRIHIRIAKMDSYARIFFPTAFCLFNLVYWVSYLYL
T1 sequence (P28472 whole entry): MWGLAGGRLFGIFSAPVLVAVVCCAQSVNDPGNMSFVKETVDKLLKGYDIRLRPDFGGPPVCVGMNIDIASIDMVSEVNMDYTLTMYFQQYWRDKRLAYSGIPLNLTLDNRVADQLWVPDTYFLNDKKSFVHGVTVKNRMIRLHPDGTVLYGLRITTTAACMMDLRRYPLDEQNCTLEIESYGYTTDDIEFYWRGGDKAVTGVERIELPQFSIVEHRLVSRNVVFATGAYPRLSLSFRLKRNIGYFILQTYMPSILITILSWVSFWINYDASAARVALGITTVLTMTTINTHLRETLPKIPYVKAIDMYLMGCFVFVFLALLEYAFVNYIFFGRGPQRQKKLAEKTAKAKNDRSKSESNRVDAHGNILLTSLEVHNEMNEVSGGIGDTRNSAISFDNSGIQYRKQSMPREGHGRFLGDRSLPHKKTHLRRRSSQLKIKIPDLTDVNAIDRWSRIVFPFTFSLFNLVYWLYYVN
T1 sequence (P31644 whole entry): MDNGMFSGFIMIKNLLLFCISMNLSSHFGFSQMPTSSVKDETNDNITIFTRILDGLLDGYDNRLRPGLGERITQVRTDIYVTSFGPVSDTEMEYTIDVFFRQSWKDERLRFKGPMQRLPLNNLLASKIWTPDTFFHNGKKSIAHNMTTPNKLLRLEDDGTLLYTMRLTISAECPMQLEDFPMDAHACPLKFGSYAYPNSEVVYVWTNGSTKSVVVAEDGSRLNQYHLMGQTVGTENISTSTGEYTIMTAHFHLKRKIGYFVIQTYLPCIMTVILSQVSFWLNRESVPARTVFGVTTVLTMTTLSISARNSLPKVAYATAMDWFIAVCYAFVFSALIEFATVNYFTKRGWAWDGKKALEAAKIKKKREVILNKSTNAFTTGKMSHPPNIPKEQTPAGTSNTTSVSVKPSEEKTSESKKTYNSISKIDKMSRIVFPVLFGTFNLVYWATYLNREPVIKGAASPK
How it was run: (§1)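 Benzodiazepine-site binding on stably transfected αxβ3γ2 receptors (x = 1, 2, 3 or 5). Inhibition curves run with [3H]Ro15-1788 at roughly twice its Kd. Ki derived by Cheng-Prusoff equation. Mean of three to six determinations.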

[2] = Stability in rat assessed as liver microsomal turnover; type: ADME, Microsome; conditions: liver microsomes, read-out: Stability
How it was run: (§2)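 Test compound at 1 µM, with diazepam as control, incubated 0.25 h with pooled liver microsomes at 0.5 mg/mL protein. Compound remaining quantified by LC/MS/MS. Turnover is the mean of three determinations.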

[3] = target: T2, GABA-A receptor; alpha-1/beta-3/gamma-2 (Homo sapiens) (UniProt P14867+P18507+P28472); test: Efficacy against recombinant human GABA-Aalpha1 plus beta-3-gamma-2 expressed in L(tk-) cells by whole cell patch clamp method relative to chlordiazepoxide; type: functional, cell-based
How it was run: (§3)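 Whole-cell patch clamp on αxβ3γ2 receptors stably expressed in L(tk-) cells, measuring the effect on current evoked by an EC20-equivalent of GABA. Reported relative to full agonist chlordiazepoxide (=1.0), or as direct percent modulation of the EC20 control, with inverse agonism given as percent. Mean of at least four independent experiments.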

[4] = target: GABA-A receptor; alpha-3/beta-3/gamma-2 (Homo sapiens) (UniProt P18507+P28472+P34903); test: Efficacy against recombinant human GABA-Aalpha3 plus beta-3-gamma-2 expressed in L(tk-) cells by whole cell patch clamp method relative to chlordiazepoxide; type: functional, cell-based; how it was run: as §3
[5] = Stability in dog assessed as liver microsomal turnover; type: ADME, Canis lupus familiaris; conditions: liver microsomes, read-out: Stability; how it was run: as §2
[6] = target: T3, GABA-A receptor; alpha-3/beta-3/gamma-2 (Homo sapiens, UniProt P18507+P28472+P34903); test: Displacement of [3H]Ro-151788 from recombinant human GABA-Aalpha3 receptor plus beta3gamma2; type: protein-complex assay; how it was run: as §1
T3 sequence (P18507 whole entry): T1 sequence (P18507 whole entry)
T3 sequence (P28472 whole entry): T1 sequence (P28472 whole entry)
T3 sequence (P34903 whole entry): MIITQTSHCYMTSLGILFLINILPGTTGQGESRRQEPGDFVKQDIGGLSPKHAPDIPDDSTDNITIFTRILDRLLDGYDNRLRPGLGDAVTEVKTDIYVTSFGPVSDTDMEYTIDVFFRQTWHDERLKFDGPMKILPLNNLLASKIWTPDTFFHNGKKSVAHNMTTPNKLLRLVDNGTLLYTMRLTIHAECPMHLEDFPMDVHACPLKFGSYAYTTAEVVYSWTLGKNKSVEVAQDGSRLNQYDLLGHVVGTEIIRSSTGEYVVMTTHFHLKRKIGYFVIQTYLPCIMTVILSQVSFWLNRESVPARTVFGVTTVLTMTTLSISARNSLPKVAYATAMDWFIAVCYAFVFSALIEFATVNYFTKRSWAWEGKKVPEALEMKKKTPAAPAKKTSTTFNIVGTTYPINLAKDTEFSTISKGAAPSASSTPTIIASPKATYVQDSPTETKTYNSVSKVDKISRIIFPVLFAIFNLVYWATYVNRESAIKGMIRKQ

[7] = Stability in human assessed as liver microsomal turnover; type: ADME, Microsome; conditions: liver microsomes, read-out: Stability; how it was run: as §2
[8] = target: T4, GABA-A receptor; alpha-1/beta-3/gamma-2 (Homo sapiens, UniProt P14867+P18507+P28472); test: Displacement of [3H]Ro-151788 from recombinant human GABA-Aalpha1 receptor plus beta3gamma2; type: protein-complex assay; how it was run: as §1
T4 sequence (P14867 whole entry): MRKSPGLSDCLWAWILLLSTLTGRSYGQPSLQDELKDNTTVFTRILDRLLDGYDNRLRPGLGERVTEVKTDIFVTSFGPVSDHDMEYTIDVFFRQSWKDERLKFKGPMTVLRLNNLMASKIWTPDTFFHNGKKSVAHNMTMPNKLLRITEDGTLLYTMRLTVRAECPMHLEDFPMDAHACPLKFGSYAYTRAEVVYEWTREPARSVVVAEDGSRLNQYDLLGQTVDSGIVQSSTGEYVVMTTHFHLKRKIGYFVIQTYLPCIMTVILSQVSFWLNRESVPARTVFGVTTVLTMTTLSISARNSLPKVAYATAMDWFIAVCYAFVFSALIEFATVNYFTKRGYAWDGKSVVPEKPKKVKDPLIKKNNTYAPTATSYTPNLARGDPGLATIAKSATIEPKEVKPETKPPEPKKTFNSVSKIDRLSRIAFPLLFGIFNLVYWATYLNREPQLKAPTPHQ
T4 sequence (P18507 whole entry): T1 sequence (P18507 whole entry)
T4 sequence (P28472 whole entry): T1 sequence (P28472 whole entry)

[9] = target: T5, GABA-A receptor; alpha-5/beta-3/gamma-2 (Homo sapiens) (UniProt P18507+P28472+P31644); test: Efficacy against recombinant human GABA-Aalpha5 plus beta-3-gamma-2 expressed in L(tk-) cells by whole cell patch clamp method relative to chlordiazepoxide; type: functional, cell-based; how it was run: as §3
[10] = target: GABA-A receptor; anion channel (Rattus norvegicus) (UniProt O09028+P15431+P18506+P18508+P19969+P20236+P23574+P23576+P28471+P28473+P30191+P62813+P63079+P63138+Q91ZM7+Q9ES14); test: Receptor occupancy in vivo by displacement of [3H]Ro 15-1788 binding from GABA-A receptor in rat, po; type: functional, organism-based
How it was run: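 Rat in vivo occupancy measured by [3H]Ro 15-1788 binding after oral dosing. Rats taken as a subgroup after the plus-maze trial, i.e. 30 min post-dose or later. ED50 derived from dose-dependent occupancy. Mean ± SEM, n = 5-10/group.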

[11] = target: T2, GABA-A receptor; alpha-1/beta-3/gamma-2 (Homo sapiens); test: Efficacy against recombinant human GABA-Aalpha1 plus beta-3-gamma-2 expressed in L(tk-) cells by whole cell patch clamp method; type: functional, cell-based; how it was run: as §3
[12] = Oral bioavailability in rat; type: ADME, organism-based; conditions: in vivo
How it was run: (§4)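 Pharmacokinetics from six animals per species: three dosed iv and three dosed po.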

[13] = Plasma clearance in rat; type: ADME, organism-based; how it was run: as §4
[14] = target: GABA-A receptor; alpha-2/beta-3/gamma-2 (Homo sapiens) (UniProt P18507+P28472+P47869); test: Efficacy against recombinant human GABA-Aalpha2 plus beta-3-gamma-2 expressed in L(tk-) cells by whole cell patch clamp method relative to chlordiazepoxide; type: functional, cell-based; how it was run: as §3
[15] = Half life in rat; type: ADME, organism-based; conditions: in vivo; how it was run: as §4
[16] = target: T5, GABA-A receptor; alpha-5/beta-3/gamma-2 (Homo sapiens); test: Efficacy against recombinant human GABA-Aalpha5 plus beta-3-gamma-2 expressed in L(tk-) cells by whole cell patch clamp method; type: functional, cell-based; how it was run: as §3

SMILES	Ki [1] [nM]	metabolised [2] [%]	Efficacy [3]	Efficacy [4]	metabolised [5] [%]	Ki [6] [nM]	metabolised [7] [%]	Ki [8] [nM]	Efficacy [9]	Activity [10] [mg/kg]	Efficacy [11] [%]	Occ50 [10] [mg/kg]	bioavailability [12] [%]	clearance [13] [mL/min/kg]	Efficacy [14]	half-life [15] [h]	Efficacy [16] [%]
Fc1ccccc1-c1cc(-c2ccc(F)c(-c3ncccc3F)c2)cnn1	0.5	11	0.11	0.31	34	0.9											
Fc1ccc(-c2cc(-c3ccc(F)c(-c4ncc(F)cc4F)c3)cnn2)cc1	3.8	7	0.02	0.21	20	5.6											
Fc1ccc(-c2cnnc(-c3ncccc3F)c2)cc1-c1ncccc1F	2.4	3		0.4	2	1.4	5	0.5		0.5	-30						
Fc1ccc(-c2cnnc(-c3c(F)cccc3F)c2)cc1-c1ncccc1F	0.3	19		0.24	24	0.4	13	0.1			-5						
Fc1ccc(-c2cnnc(-c3c(F)cncc3F)c2)cc1-c1ncccc1F	3	9		0.39	9	3.2	9	0.8			-7	< 0.2					

Results, then the compound that gave them:

Ki [1] [nM]	metabolised [2] [%]	Efficacy [3]	Efficacy [4]	metabolised [5] [%]	Ki [6] [nM]	metabolised [7] [%]	Ki [8] [nM]	Efficacy [9]	Activity [10] [mg/kg]	Efficacy [11] [%]	Occ50 [10] [mg/kg]	bioavailability [12] [%]	clearance [13] [mL/min/kg]	Efficacy [14]	half-life [15] [h]	Efficacy [16] [%]	SMILES
3.2	< 5		0.17		1.7	< 5	0.4	0.14	< 0.2	-26							Fc1cnc(-c2cc(-c3cnnc(-c4ncccc4F)c3)ccc2F)c(F)c1
1.4	13	0.07	0.42	18	3.1	< 5					4.6						Fc1ccc(-c2cc(-c3ccc(F)c(-c4ncc(F)cc4F)c3)cnn2)c(F)c1
7.7	17		0.58	8	5.6	8	0.9			-8	7.2	5	91	0.24	0.8	-3	Fc1cnccc1-c1cc(-c2ccc(F)c(-c3ncccc3F)c2)cnn1
5.6	23		0.41		8.2	< 5	3.5			-7	15.3						Fc1cnc(-c2cc(-c3cnnc(-c4ccncc4F)c3)ccc2F)c(F)c1
0.7	22		0.4	31	1.7	8				-20	3	11	30	0.2	2.2	-20	Fc1cnc(-c2cc(-c3cnnc(-c4ccccc4F)c3)ccc2F)c(F)c1

— ChEMBL document CHEMBL1146073, “A pyridazine series of alpha2/alpha3 subtype selective GABA A agonists for the treatment of anxiety” (J Med Chem, 2006)
